# Assay results as given in ChEMBL document CHEMBL1921733, “III. Identification of novel CXCR3 chemokine receptor antagonists with a pyrazinyl-piperazinyl-piperidine scaffold” (Bioorg Med Chem Lett, 2011).
# pIC50: −log10 of the molar value.
# Assays:
# [1] = AUC in rat at 10 mg/kg, po after 6 hrs; details: in vivo
# [2] = molecular target: T1, C-X-C chemokine receptor type 3 (Homo sapiens, UniProt P49682); assay: Displacement of [125I]CXCL10 from human CXCR3 expressed in mouse BA/F3 cells; type: cell-based, BaF3
# T1 sequence (P49682 whole entry): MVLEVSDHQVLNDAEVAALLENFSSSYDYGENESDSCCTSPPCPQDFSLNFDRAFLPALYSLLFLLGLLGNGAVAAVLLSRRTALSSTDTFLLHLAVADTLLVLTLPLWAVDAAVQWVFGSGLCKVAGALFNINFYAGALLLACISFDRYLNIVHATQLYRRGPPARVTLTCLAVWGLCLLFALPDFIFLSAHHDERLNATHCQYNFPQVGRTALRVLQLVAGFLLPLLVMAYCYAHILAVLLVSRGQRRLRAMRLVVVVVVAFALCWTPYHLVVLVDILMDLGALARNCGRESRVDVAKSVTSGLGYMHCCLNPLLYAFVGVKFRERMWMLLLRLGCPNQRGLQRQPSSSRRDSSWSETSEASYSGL
# Outline: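 Radioligand displacement of 125I-labelled human CXCL10 from recombinant Ba/F3 cells expressing human CXCR3.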
# hERG (KCNH2) = hERG (KCNH2) (Homo sapiens, UniProt Q12809); assay: Inhibition of human ERG at 10 uM by rubidium efflux assay
# Outline: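 hERG K+ channel block measured by rubidium efflux with test compound at 10 μM, reported as % inhibition.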
# Sequence of hERG (KCNH2) (Q12809 whole entry): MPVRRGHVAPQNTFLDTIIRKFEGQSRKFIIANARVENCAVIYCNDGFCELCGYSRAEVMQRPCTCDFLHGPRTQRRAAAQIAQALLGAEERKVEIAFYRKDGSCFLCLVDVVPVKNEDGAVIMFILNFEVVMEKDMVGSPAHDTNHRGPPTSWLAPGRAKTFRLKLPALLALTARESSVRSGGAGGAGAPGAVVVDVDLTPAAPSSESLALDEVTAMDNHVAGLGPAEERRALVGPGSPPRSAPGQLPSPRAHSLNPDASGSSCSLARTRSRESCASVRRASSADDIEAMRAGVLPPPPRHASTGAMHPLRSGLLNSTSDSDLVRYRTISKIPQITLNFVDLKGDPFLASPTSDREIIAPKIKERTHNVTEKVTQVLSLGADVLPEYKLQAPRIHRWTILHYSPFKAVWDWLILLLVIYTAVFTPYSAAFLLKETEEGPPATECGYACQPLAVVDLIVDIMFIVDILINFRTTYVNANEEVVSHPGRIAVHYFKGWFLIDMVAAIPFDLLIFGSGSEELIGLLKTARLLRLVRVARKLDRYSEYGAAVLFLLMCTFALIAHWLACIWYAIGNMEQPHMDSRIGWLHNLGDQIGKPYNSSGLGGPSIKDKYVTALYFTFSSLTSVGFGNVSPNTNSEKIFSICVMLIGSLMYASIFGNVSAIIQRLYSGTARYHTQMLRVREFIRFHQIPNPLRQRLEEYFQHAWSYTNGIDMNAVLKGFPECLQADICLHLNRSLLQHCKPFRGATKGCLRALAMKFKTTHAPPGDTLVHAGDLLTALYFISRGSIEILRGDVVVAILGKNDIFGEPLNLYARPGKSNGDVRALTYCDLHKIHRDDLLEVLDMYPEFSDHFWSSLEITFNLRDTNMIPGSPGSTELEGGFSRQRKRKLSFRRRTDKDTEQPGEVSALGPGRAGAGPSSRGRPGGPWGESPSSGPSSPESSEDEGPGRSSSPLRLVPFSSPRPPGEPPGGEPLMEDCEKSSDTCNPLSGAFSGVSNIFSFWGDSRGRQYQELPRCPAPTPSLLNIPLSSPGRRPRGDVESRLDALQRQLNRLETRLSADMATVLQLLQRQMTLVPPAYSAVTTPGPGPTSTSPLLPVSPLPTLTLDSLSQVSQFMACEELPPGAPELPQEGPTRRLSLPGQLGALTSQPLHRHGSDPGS
SMILES,AUC at 6 h [1],pIC50 [2],inhibition at 10 µM (hERG (KCNH2))
CC[C@H]1CN(c2nc(N)c(C(N)=O)nc2Cl)CCN1C1CCN(Cc2ccc(Cl)cc2)CC1,5.1 µM·h,,
CC[C@H]1CN(c2nc(N)c(C(N)=O)nc2Cl)CCN1C1CCN(Cc2ccc(OC(F)(F)F)cc2)CC1,,8.43,
CC[C@H]1CN(c2nc(N)c(C(N)=O)nc2Cl)CCN1C1CCN(Cc2ccc(C#N)cc2)CC1,,8.07,
CC[C@H]1CN(c2nc(N)c(C(N)=O)nc2Cl)CCN1C1CCN(C(CO)c2ccc(Cl)cc2)CC1 (some centres undefined),,8.72,
CC[C@H]1CN(c2nc(N)c(C(N)=O)nc2Cl)CCN1C1CCN(C(=O)c2ccc(Cl)cc2)CC1,,7.12,
CC[C@H]1CN(c2nc(N)c(C(=O)NC)nc2Cl)CCN1C1CCN(Cc2ccc(Cl)cc2)CC1,,9.52,
CC[C@H]1CN(c2nc(N)c(C(=O)NCC(F)(F)F)nc2Cl)CCN1C1CCN(Cc2ccc(Cl)cc2)CC1,,9.10,
CC[C@H]1CN(c2nc(N)c(C(=O)NCCO)nc2Cl)CCN1C1CCN(Cc2ccc(Cl)cc2)CC1,,9.40,
CC[C@H]1CN(c2nc(N)c(C(=O)NCC(C)O)nc2Cl)CCN1C1CCN(Cc2ccc(Cl)cc2)CC1 (some centres undefined),,9.52,
CC[C@H]1CN(c2nc(N)c(C(=O)NCC(C)(C)O)nc2Cl)CCN1C1CCN(Cc2ccc(Cl)cc2)CC1,,8.08,
CC[C@H]1CN(c2nc(N)c(C(=O)NCCNS(=O)(=O)C(F)(F)F)nc2Cl)CCN1C1CCN(Cc2ccc(Cl)cc2)CC1,,9.05,
CC[C@H]1CN(c2nc(N)c(C(=O)NCCNS(N)(=O)=O)nc2Cl)CCN1C1CCN(Cc2ccc(Cl)cc2)CC1,,8.72,
CC[C@H]1CN(c2nc(N)c(C(=O)NCCS(C)(=O)=O)nc2Cl)CCN1C1CCN(Cc2ccc(Cl)cc2)CC1,,8.19,
CC[C@H]1CN(c2nc(N)c(C(=O)N[C@@H]3CCOC3=O)nc2Cl)CCN1C1CCN(Cc2ccc(Cl)cc2)CC1,,8.82,
CC[C@H]1CN(c2nc(N)c(C(=O)NCCNS(N)(=O)=O)nc2Cl)CCN1C1CCN(Cc2ccc(F)c(F)c2)CC1,,8.05,4%
CC[C@H]1CN(c2nc(N)c(C(=O)NCCNS(C)(=O)=O)nc2Cl)CCN1C1CCN(Cc2ccc(Cl)cc2)CC1,,8.36,39%
CC[C@H]1CN(c2nc(N)c(C(N)=O)nc2Cl)CCN1C1CCN(Cc2ccc(Cl)cc2[C@H](O)C(N)=O)CC1,,8.39,14%
CC[C@H]1CN(c2nc(N)c(C(=O)NCCO)nc2Cl)CCN1C1CCN(C(=O)c2ccc(Cl)nc2N)CC1,5.9 µM·h,8.47,17%
CC[C@H]1CN(c2ncc(C(N)=O)nc2Cl)CCN1C1CCN(C(=O)c2ccc(Cl)nc2N)CC1,,8.60,7%
CC[C@H]1CN(c2ncc(C(=O)NC(C)(C)C)nc2Cl)CCN1C1CCN(C(=O)c2ccc(Cl)nc2N)CC1,,8.82,13%

SMILES,AUC at 6 h [1],pIC50 [2],inhibition at 10 µM (hERG (KCNH2))
CC[C@H]1CN(c2ncc(C(=O)NC3CC3)nc2Cl)CCN1C1CCN(C(=O)c2ccc(Cl)nc2N)CC1,,8.92,19%
CC[C@H]1CN(c2ncc(C(=O)NC(C)C)nc2Cl)CCN1C1CCN(C(=O)c2ccc(Cl)nc2N)CC1,,9.05,56%
CC[C@H]1CN(c2ncc(C(=O)NCCO)nc2Cl)CCN1C1CCN(C(=O)c2ccc(Cl)nc2N)CC1,,8.54,11%
CC[C@H]1CN(c2ncc(C(=O)NC[C@@H](C)O)nc2Cl)CCN1C1CCN(C(=O)c2ccc(Cl)nc2N)CC1,,8.54,17%
CC[C@H]1CN(c2ncc(C(N)=O)nc2C(F)(F)F)CCN1C1CCN(C(=O)c2ccc(Cl)nc2N)CC1,15.3 µM·h,8.72,0%
CC[C@H]1CN(c2ncc(C(=O)NC)nc2C(F)(F)F)CCN1C1CCN(C(=O)c2ccc(Cl)nc2N)CC1,6.4 µM·h,8.82,0%
CC[C@H]1CN(c2ncc(C(=O)NC3CC3)nc2C(F)(F)F)CCN1C1CCN(C(=O)c2ccc(Cl)nc2N)CC1,3.6 µM·h,8.74,53%
CC[C@H]1CN(c2ncc(C(N)=O)nc2C)CCN1C1CCN(C(=O)c2ccc(Cl)nc2N)CC1,30.2 µM·h,8.40,0%
CC[C@H]1CN(c2ncc(C(=O)NC)nc2C)CCN1C1CCN(C(=O)c2ccc(Cl)nc2N)CC1,12.1 µM·h,8.62,5%
CC[C@H]1CN(c2ncc(C(=O)NC3CC3)nc2C)CCN1C1CCN(C(=O)c2ccc(Cl)nc2N)CC1,22 µM·h,8.72,16%
CC[C@H]1CN(c2ncc(C(N)=O)nc2C)CCN1C1CCN(C(=O)c2ccc(Cl)cc2)CC1,,7.74,6%
CC[C@H]1CN(c2ncc(C(=O)NC)nc2C)CCN1C1CCN(C(=O)c2ccc(Cl)cc2)CC1,,8.44,41%
CCNC(=O)c1cnc(N2CCN(C3CCN(C(=O)c4ccc(Cl)cc4)CC3)[C@@H](CC)C2)c(C)n1,2.9 µM·h,8.70,44%
CC[C@H]1CN(c2ncc(C(=O)NC3CC3)nc2C)CCN1C1CCN(C(=O)c2ccc(Cl)cc2)CC1,8.4 µM·h,8.96,74%
CC[C@H]1CN(c2ncc(C(N)=O)nc2C)[C@H](C)CN1C1CCN(C(=O)c2ccc(Cl)cc2)CC1,,8.27,9%
CC[C@@H]1CN(C2CCN(C(=O)c3ccc(Cl)cc3)CC2)[C@@H](CC)CN1c1ncc(C(N)=O)nc1C,,6.63,13%
CC[C@H]1CN(c2ncc(C(N)=O)nc2C)[C@@H](C)CN1C1CCN(C(=O)c2ccc(Cl)cc2)CC1,,< 6.00,
CC[C@H]1CN(c2ncc(C(=O)NC)nc2C)[C@H](C)CN1C1CCN(C(=O)c2ccc(Cl)cc2)CC1,,8.38,30%
CC[C@H]1CN(c2ncc(C(=O)NC3CC3)nc2C)[C@H](C)CN1C1CCN(C(=O)c2ccc(Cl)cc2)CC1,9.8 µM·h,8.89,7%
CCNC(=O)c1cnc(N2CCN(C3CCN(Cc4ccc(Cl)cc4)CC3)[C@@H](CC)C2)c(Cl)c1,0.4 µM·h,,
